Bioassay records (PubChem)
SKN-1 inh: suppressors of acrylamide-induced Pgst-4::GFP reporter in worms, primary screen, SKN-1 inhibitor project, whole organism, uHTS, GFP/RFP fluorescence ratio, strain VP596; C. elegans VP596 Pgst-4::GFP/RFP ratio, 24 h; inhibition, % at 21.8 µM; 0.49% of 360,000 active;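 active = interference check ratio from 0.5 to 1.5 plus GFP to RFP signal ratio inhibition reaching or exceeding a fixed threshold, cut at about 30% in these data, passing the limit was not always enough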
PG9 Ab binder: binders of HIV-1 gp120 antibody PG9, primary screen, biochemical, TR-FRET | TR-FRET gp120-PG9 antibody binding | inhibition, % at 6.7 µM | 0.43% of 360,000 active; in the data active = inhibition above about 8.5%
NR1D1 modulator: modulators of Rev-erb alpha DNA binding, primary screen, biochemical, FITC-DNA, fluorescence polarization, uHTS; Rev-erbα–FITC-DNA binding, 90 min; activity, % at 10 µM; 0.79% of 370,000 active; Nuclear receptor subfamily 1 group D member 1 (Homo sapiens), P20393; AID 1259318, 2017;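 active = activity above about 14%, limit read from the data; passing the limit was not always enough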;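 also: 0% = DMSO wells with 35 nM protein and 100% = DMSO wells with 750 nM protein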
Target sequence (P20393 whole entry, looked up): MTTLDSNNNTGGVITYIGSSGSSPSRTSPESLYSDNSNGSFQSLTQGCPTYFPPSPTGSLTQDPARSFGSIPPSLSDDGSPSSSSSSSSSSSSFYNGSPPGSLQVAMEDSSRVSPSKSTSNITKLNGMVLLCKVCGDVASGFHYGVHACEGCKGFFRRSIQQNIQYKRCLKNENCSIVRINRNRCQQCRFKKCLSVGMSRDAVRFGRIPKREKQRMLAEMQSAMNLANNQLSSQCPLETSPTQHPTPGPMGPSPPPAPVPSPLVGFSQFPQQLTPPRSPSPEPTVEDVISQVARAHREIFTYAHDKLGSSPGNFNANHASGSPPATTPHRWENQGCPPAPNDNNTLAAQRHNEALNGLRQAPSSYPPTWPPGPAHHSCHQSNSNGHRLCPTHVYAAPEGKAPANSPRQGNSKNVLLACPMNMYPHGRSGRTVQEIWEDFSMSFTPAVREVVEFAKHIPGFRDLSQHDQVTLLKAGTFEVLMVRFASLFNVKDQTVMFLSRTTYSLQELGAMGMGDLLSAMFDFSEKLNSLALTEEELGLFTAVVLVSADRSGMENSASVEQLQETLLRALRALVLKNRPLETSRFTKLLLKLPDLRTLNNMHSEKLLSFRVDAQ
MT1-MMP act inh: blockers of MT1-MMP proenzyme processing, primary screen, HT1080 RFP-PRO-GFP cells, GFP/RFP fluorescence | Matrix metalloproteinase-14 (Homo sapiens), P50281 | GFP/RFP ratio fluorescence, overnight; percent of plate control window, DMSO zero | GFP/RFP ratio change, % at 20 µM | 0.061% of 360,000 active | AID 651647, 2012;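 active = GFP/RFP ratio change of at least 30% with cell ATP level not reduced by more than half and red fluorescence within 50% of control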
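system = RFP-PRO-GFP reporter HT1080 cells | dosing = 20 µM single dose, 1% DMSO | timing = overnight cell settling, then overnight compound exposure, 37 °C, 5% CO2 | read-out basis = GFP/RFP fluorescence ratio | controls = DMSO and RFP-L50D-GFP cell wells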
NR2E3 ag-1: NR2E3 agonists in two-hybrid cells, primary screen, cell-based, luminescence, CHO-S, Gal4-NCOR/VP16-NR2E3. Photoreceptor-specific nuclear receptor (Homo sapiens), Q9Y5X4. luciferase. inhibition of corepressor binding, % at 3.98 µM. 0.35% of 360,000 active;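 active = inhibition above the mean of all tested compounds plus 3 SD, cut at about 70% in these data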;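 also: 0% = DMSO with NR2E3 transfected cells and 100% = cells lacking NR2E3 construct; higher means lower luciferase signal from less NR2E3 corepressor binding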
NR2E3 ag-2: inhibitors of NR2E3-RetCOR corepressor binding, primary screen, NR2E3 agonist project, biochemical, TR-FRET, GST-NR2E3, biotin-RetCOR | inhibition of corepressor binding, % at 4.78 µM | 1536-well | AID 2300, 2010 | 0.12% of 320,000 active | Photoreceptor-specific nuclear receptor (Homo sapiens), Q9Y5X4;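 active = percent inhibition above the cutoff of mean plus 3 SD of all tested compounds, set per screening campaign, cut at about 20% in these data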;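 also: 0% = DMSO wells and 100% = biotin wells as full block of FRET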
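System: GST-tagged NR2E3 plus biotinylated RetCOR corepressor; Amount: 1.35 nM GST-tagged NR2E3 final; Dosing: single nominal compound dose of 4.8 µM; Schedule: 5 h incubation at 4 °C; Technique: TR-FRET with europium anti-GST and streptavidin-D2, 340 nm excitation; Controls: biotin wells as high control, 0.6% DMSO wells as low control.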
PG9 binder conf: binders of anti-gp120 antibody PG9, confirmation, biochemical, TR-FRET. AID 651571, 2012. shares compounds with PG9 Ab binder. 90% of 1,500 active. TR-FRET PG9 antibody binding. inhibition, % at 6.7 µM; in the data active = inhibition above about 9%
PGV04 Ab binding: binders of control antibody PGV04, counter-screen for PG9 antibody binder project, biochemical, TR-FRET, distinct HIV envelope site. shares compounds with PG9 Ab binder. TR-FRET PGV04 antibody-gp120 binding. inhibition, % at 6.7 µM. 95% of 1,500 active; in the data active = inhibition above about 9.5%
NR1D1 mod conf: modulators of Rev-erb alpha DNA binding, confirmation, biochemical, FITC-DNA, fluorescence polarization, single point | shares compounds with NR1D1 modulator | 90 min | activation, % at 25 µM | 61% of 3,000 active;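 active = activation at or above a set limit, or at least 3 SD above the negative control mean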;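 also: 0% = 35 nM protein with DMSO and 100% = 750 nM protein high control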
RORg DNA counter: modulation of RORgamma DNA binding, dose response, counter-screen for Rev-erb alpha modulator project, biochemical, fluorescence polarization, FITC-DNA | shares compounds with NR1D1 modulator | purified RORgamma protein-FITC-DNA binding | IC50, µM | 8% of 910 active;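 active = Compounds whose fitted half-maximal concentration for disrupting protein-DNA binding is below 10 micromolar; the record names Rev-erb in its text, so the target is in doubt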
* hit, by the source's call; i = inactive; x = no result shown. Only some compounds are listed: those with a hit (about 1.9% of all), similar ones and a draw of the others.

SMILES	SKN-1 inh	PG9 Ab binder	NR1D1 modulator	MT1-MMP act inh	NR2E3 ag-1	NR2E3 ag-2	PG9 binder conf	PGV04 Ab binding	NR1D1 mod conf	RORg DNA counter
NS(=O)(=O)c1ccc(CCNC(=O)CSc2ccc(Cl)cc2Cl)cc1	-5	0	-4	2	-10	-3	x	x	x	x
CC1CN(S(=O)(=O)c2ccc(C(=O)Nc3nc(-c4cc5ccccc5o4)cs3)cc2)CC(C)O1 (stereo unspecified)	-2	63*	64*	-12	-4	-1	71*	79*	12	x
Cc1ccc(Cl)cc1-n1c(SCC(=O)NCCC2=CCCCC2)nc2n[nH]c(C)c2c1=N	10	14*	29*	1	-21	-1	15*	20*	15	x
O=c1cc(-c2ccccc2)[nH]c2nc3ccccc3n12	10	13*	24*	2	-142	5	20*	32*	17*	x
CCN(CC)C(=O)c1ccc2c(=O)n(Cc3ccc4c(c3)OCO4)c(=S)[nH]c2c1	10	24*	29*	2	-3	1	4	9	11	x
COC(=O)[C@@]12CCCCC=C1N(CCc1ccc(Cl)cc1)C(=O)[C@H]2CC(=O)NCCc1ccccc1OC	x	x	8	x	x	x	x	x	x	x
CCCCC(=O)Nc1nc(C)c(C(C)=O)s1	1	-1	0	0	-13	-5	x	x	x	x
Cc1ccccc1NC(=O)c1sc(NC(=O)COc2ccccc2)c(C#N)c1C	1	34*	74*	2	-10	2	37*	53*	58*	>40
CCOC(=O)c1ccc2c(c1)C1C=CCC1C(C(=O)O)N2 (stereo unspecified)	x	x	x	x	x	9	x	x	x	x
NC(=O)c1c(N)[nH]c(C(=O)c2ccccc2)c1-c1ccc(Br)cc1	x	-2	1	x	x	x	x	x	x	x
COc1ccccc1NC(=O)c1oc2ccccc2c1NC(=O)C1CC1	16	-2	5	-2	-43	0	x	x	x	x
Cc1ccc(OCc2cc(C(=O)N(C)Cc3cnn(C)c3)no2)cc1C	22	0	-4	-1	-50	x	x	x	x	x
Cc1ccc2nc(SCC(=O)NCc3cccs3)c(C#N)cc2c1	3	15*	47*	1	-1	0	37*	49*	22*	x
CCOC(=O)c1nn(-c2cccc(OC)c2)c2nc(CC)c(C#N)c(=O)n12	3	28*	37*	1	0	0	21*	25*	16	x
COc1cccc(-c2ccc(C#N)c(SCC(=O)NCCc3cccc(Cl)c3)n2)c1	3	22*	34*	-1	0	13	24*	43*	23*	x
CON(C)C(=O)C(C)(C)CC#CCN(CC#Cc1ccccc1)S(=O)(=O)c1ccc(C)cc1	x	0	-1	x	x	x	x	x	x	x
COc1cc(NC(=O)c2ccc(-c3ccc(Br)cc3)o2)ccc1NC(=O)C(C)C	29	22*	37*	x	-11	0	41*	30*	16	x
